Columns and labels:
Format in all cases: functional
[1] = test system: HL-60(TB); assay: Growth inhibition of human HL-60(TB) cells assessed as cell viability at 1 uM incubated for 48 hrs by sulforhodamine B assay; details: HL-60, 48 h, read-out: Activity
Method in brief: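 NCI-60 five-dose assay, SRB end-point, same culture conditions. Compound is tested at tenfold dilutions of 0.01, 0.1, 1, 10 and 100 µM for 48 h at 37 °C, with DMSO/PBS vehicle controls. Percentage growth at each concentration is taken against untreated cells and a time-zero plate. GI50 is 50% net growth decrease, TGI is total growth inhibition, and LC50 is 50% loss of initial cells.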

[2] = test system: MDA-MB-468; assay: Growth inhibition of human MDA-MB-468 cells incubated for 48 hrs by sulforhodamine B assay; details: MDA-MB-468, 48 h
Method in brief: (§1)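 NCI-60 five-dose SRB assay in RPMI 1640 with 5% FBS, 37 °C, 5% CO2. Compound given at five tenfold dilutions, 0.01–100 µM, for 48 h. Adherent cells fixed with TCA, suspension cells with 16% final TCA. Bound SRB read at 515 nm and growth calculated against time-zero and untreated controls. GI50 taken from dose–response curves as the concentration giving a 50% decrease in net cell growth.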

[3] = test system: T47D; assay: Growth inhibition of human T47D cells assessed as cell viability at 0.001 uM incubated for 48 hrs by sulforhodamine B assay relative to control; details: read-out: Activity
[4] = test system: PC-3; assay: Growth inhibition of human PC3 cells assessed as cell viability at 1 uM incubated for 48 hrs by sulforhodamine B assay; details: PC-3, 48 h, read-out: Activity
[5] = test system: UO-31; assay: Growth inhibition of human UO31 cells incubated for 48 hrs by sulforhodamine B assay; details: UO-31, 48 h
Method in brief: (§2)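 NCI-60 five-dose SRB assay. Cells were exposed for 48 h to tenfold dilutions of 0.01, 0.1, 1, 10 and 100 µM, in RPMI 1640 with 5% FBS. Plates fixed with TCA at the time of drug addition served as the time-zero reference. GI50 is the concentration giving a 50% reduction in net growth. TGI is total growth inhibition. LC50 is a net 50% loss of the initial cells.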

[6] = test system: SN12C; assay: Growth inhibition of human SN12C cells assessed as cell viability at 0.001 uM incubated for 48 hrs by sulforhodamine B assay relative to control; details: read-out: Activity
[7] = test system: NCI-H322M; assay: Growth inhibition of human NCI-H322M cells assessed as cell viability at 0.1 uM incubated for 48 hrs by sulforhodamine B assay; details: read-out: Activity
[8] = test system: SF-539; assay: Growth inhibition of human SF539 cells incubated for 48 hrs by sulforhodamine B assay; details: SF-539, 48 h; method in brief: as §2
[9] = test system: SK-MEL-2; assay: Growth inhibition of human SK-MEL-2 cells assessed as cell viability at 100 uM incubated for 48 hrs by sulforhodamine B assay; details: SK-MEL-2, 48 h, read-out: Activity
[10] = test system: MDA-MB-231; assay: Growth inhibition of human MDA-MB-231 cells incubated for 48 hrs by sulforhodamine B assay; details: MDA-MB-231, 48 h; method in brief: as §1
[11] = test system: OVCAR-5; assay: Growth inhibition of human OVCAR5 cells assessed as cell viability at 0.001 uM incubated for 48 hrs by sulforhodamine B assay relative to control; details: OVCAR-5, 48 h, read-out: Activity
[12] = test system: SNB-75; assay: Cell cycle arrest in human SNB75 cells assessed as accumulation in preG1 phase at 2 uM incubated for 24 hrs by propidium iodide based flow cytometry (reference value: 1.85 %)
Method in brief: (§3)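 SNB-75 cells were exposed to 2 µM for 24 h at 37 °C, 5% CO2, then washed with PBS and fixed in 70% ethanol on ice for 15 min. They were stained 1 h at room temperature with 50 µg/mL propidium iodide, 0.1 mg/mL RNase A and 0.05% Triton X-100. DNA content was read by flow cytometry to give the % of cells in pre-G1, G0/G1, S and G2/M.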

[13] = test system: HOP-92; assay: Growth inhibition of human HOP92 cells assessed as cell viability at 0.001 uM incubated for 48 hrs by sulforhodamine B assay relative to control; details: HOP-92, 48 h, read-out: Activity
[14] = test system: ACHN; assay: Growth inhibition of human ACHN cells assessed as cell viability at 1 uM incubated for 48 hrs by sulforhodamine B assay; details: read-out: Activity
Method in brief: (§4)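 NCI-60 five-dose mode: five tenfold dilutions (0.01, 0.1, 1, 10, 100 µM) are applied for 48 h to cells in RPMI 1640 with 5% FBS at 37 °C. Endpoint is TCA fixation with sulforhodamine B read at 515 nm. % growth comes from the 0 h and control absorbances. GI50 is the concentration giving a 50% reduction in net cell growth.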

[15] = test system: PC-3; assay: Growth inhibition of human PC3 cells assessed as cell viability at 100 uM incubated for 48 hrs by sulforhodamine B assay; details: PC-3, 48 h, read-out: Activity
[16] = test system: RXF 393; assay: Growth inhibition of human RXF393 cells assessed as cell viability at 1 uM incubated for 48 hrs by sulforhodamine B assay; details: RXF 393, 48 h, read-out: Activity
[17] = test system: CCRF-CEM; assay: Growth inhibition of human CCRF-CEM cells incubated for 48 hrs by sulforhodamine B assay; method in brief: as §4
[18] = test system: SNB-75; assay: Cell cycle arrest in human SNB75 cells assessed as accumulation in G0/G1 phase at 2 uM incubated for 24 hrs by propidium iodide based flow cytometry (reference value: 55.62 %); method in brief: as §3
[19] = test system: SK-MEL-28; assay: Growth inhibition of human SK-MEL-28 cells assessed as cell viability at 1 uM incubated for 48 hrs by sulforhodamine B assay; details: SK-MEL-28, 48 h, read-out: Activity
[20] = test system: MCF7; assay: Growth inhibition of human MCF7 cells assessed as cell viability at 0.001 uM incubated for 48 hrs by sulforhodamine B assay relative to control; details: MCF7, 48 h, read-out: Activity
[21] = test system: HT-29; assay: Growth inhibition of human HT-29 cells assessed as cell viability at 1 uM incubated for 48 hrs by sulforhodamine B assay; details: HT-29, 48 h, read-out: Activity
[22] = test system: A549; assay: Growth inhibition of human A549/ATCC cells assessed as cell viability at 0.001 uM incubated for 48 hrs by sulforhodamine B assay relative to control; details: A549, 48 h, read-out: Activity
[23] = read-out: LC50 (the source's name)
[24] = read-out: pLC50 (the source's name) (converted)

CC1=C(C(=O)OCc2ccccc2)C(c2ccc3c(c2)OCO3)n2c(nc3ccccc32)N1 (racemic)
viability at 1 µM [1]: 8% | GI50 ([2]; read-out: GI50): 0.27 µM | CC50 [2, 23]: > 100 µM | TGI ([2]; read-out: TGI): > 100 µM | GI50 ([2]; read-out: pGI50 (converted)): 0.269 µM | CC50 [2, 24]: > 100 µM | TGI ([2]; read-out: pTGI): > 100 µM | viability at 0.001 µM [3]: 82% | viability at 1 µM [4]: 35% | GI50 ([5]; read-out: GI50): 0.59 µM | CC50 [5, 23]: > 100 µM | GI50 ([5]; read-out: pGI50 (converted)): 0.589 µM | CC50 [5, 24]: > 100 µM | TGI ([5]; read-out: pTGI (converted)): 63.1 µM | viability at 0.001 µM [6]: 89% | viability at 0.1 µM [7]: 99% | GI50 ([8]; read-out: GI50): 0.34 µM | LC50 ([8]; read-out: LC50): > 100 µM | TGI ([8]; read-out: TGI): > 100 µM | GI50 ([8]; read-out: pGI50 (converted)): 0.339 µM | LC50 ([8]; read-out: pLC50 (converted)): > 100 µM | TGI ([8]; read-out: pTGI): > 100 µM | viability at 100 µM [9]: 37% | GI50 ([10]; read-out: GI50): 85.7 µM | CC50 [10, 23]: > 100 µM | TGI ([10]; read-out: TGI): > 100 µM | GI50 ([10]; read-out: pGI50 (converted)): 85.1 µM | CC50 [10, 24]: > 100 µM | TGI ([10]; read-out: pTGI): > 100 µM | viability at 0.001 µM [11]: 93% | Activity [12]: 24.82% | viability at 0.001 µM [13]: 67% | viability at 1 µM [14]: 39% | viability at 100 µM [15]: 45% | viability at 1 µM [16]: 7% | GI50 ([17]; read-out: GI50): 0.41 µM | CC50 [17, 23]: > 100 µM | TGI ([17]; read-out: TGI): > 100 µM | GI50 ([17]; read-out: pGI50 (converted)): 0.407 µM | CC50 [17, 24]: > 100 µM | TGI ([17]; read-out: pTGI): > 100 µM | Activity [18]: 34.52% | viability at 1 µM [19]: 63% | viability at 0.001 µM [20]: 86% | viability at 1 µM [21]: 8% | viability at 0.001 µM [22]: 95%

Source: ChEMBL document CHEMBL4406880, “Design, synthesis, and bioactivity of dihydropyrimidine derivatives as kinesin spindle protein inhibitors” (Bioorg Med Chem, 2019)
